Measurements published in ChEMBL document CHEMBL1671716, “Antimicrobial susceptibility patterns for recent clinical isolates of anaerobic bacteria in South Korea” (2010).

Legend:
Hoylesella oralis [1] = assay: Antimicrobial activity against Prevotella oralis after 48 hrs by agar dilution method in presence of 4 ug/ml beta-lactamase inhibitor Tazobactam; type: functional
Summary of the method: (§1)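 CLSI agar dilution (M11-A7); inoculum 10^5 CFU applied by replicator; plates incubated anaerobically 48 h at 37°C. For piperacillin-tazobactam, tazobactam held constant at 4 μg/ml.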

[2] = system: Bacteroides thetaiotaomicron; assay: Antimicrobial activity against Bacteroides thetaiotaomicron after 48 hrs by agar dilution method in presence of 4 ug/ml beta-lactamase inhibitor Tazobactam; type: functional
Summary of the method: (§2)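 MICs by CLSI agar dilution for piperacillin combined with tazobactam, with tazobactam held constant at 4 μg/ml. Clinical anaerobe isolates inoculated at 10^5 CFU by Steers replicator. Plates kept in an anaerobic chamber at 37°C for 48 h.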

Bacteroides caccae [3] = assay: Antimicrobial activity against Bacteroides caccae assessed as percent resistant isolates after 48 hrs by agar dilution method in presence of 4 ug/ml beta-lactamase inhibitor Tazobactam; type: functional
Summary of the method: (§3)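 CLSI agar dilution on recent Korean clinical anaerobe isolates. Inoculum 10^5 CFU per spot by replicator. Plates incubated in an anaerobic chamber at 37°C for 48 h. For piperacillin plus tazobactam, tazobactam was held constant at 4 μg/ml. Resistance and susceptibility rates derived from MICs.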

Bacteroides fragilis [4] = assay: Antimicrobial activity against Bacteroides fragilis assessed as percent resistant isolates after 48 hrs by agar dilution method in presence of 4 ug/ml beta-lactamase inhibitor Tazobactam; type: functional; summary of the method: as §3
Hoylesella oralis [5] = assay: Antimicrobial activity against Prevotella oralis assessed as percent resistant isolates after 48 hrs by agar dilution method in presence of 4 ug/ml beta-lactamase inhibitor Tazobactam; type: functional; summary of the method: as §3
[6] = system: Peptoniphilus asaccharolyticus; assay: Antimicrobial activity against Peptoniphilus asaccharolyticus assessed as percent susceptible isolates after 48 hrs by agar dilution method in presence of 4 ug/ml beta-lactamase inhibitor Tazobactam; type: functional; summary of the method: as §1
Clostridium perfringens [7] = assay: Antimicrobial activity against Clostridium perfringens assessed as percent susceptible isolates after 48 hrs by agar dilution method in presence of 4 ug/ml beta-lactamase inhibitor Tazobactam; type: functional; summary of the method: as §3
Prevotella buccae = assay: Antimicrobial activity against Prevotella buccae assessed as percent resistant isolates after 48 hrs by agar dilution method in presence of 4 ug/ml beta-lactamase inhibitor Tazobactam; type: functional, Segatella buccae; summary of the method: as §3
Anaerococcus prevotii = assay: Antimicrobial activity against Anaerococcus prevotii assessed as percent resistant isolates after 48 hrs by agar dilution method in presence of 4 ug/ml beta-lactamase inhibitor Tazobactam; type: functional; summary of the method: as §3
Clostridium perfringens [8] = assay: Antimicrobial activity against Clostridium perfringens after 48 hrs by agar dilution method in presence of 4 ug/ml beta-lactamase inhibitor Tazobactam; type: functional
Summary of the method: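 Agar dilution per CLSI on Korean clinical C. perfringens isolates. Tazobactam at a fixed 4 μg/ml with piperacillin. 10^5 CFU spotted by replicator, then 48 h at 37°C in an anaerobic chamber. MIC read.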

Eubacterium sp. [9] = assay: Antimicrobial activity against Eubacterium sp. after 48 hrs by agar dilution method in presence of 4 ug/ml beta-lactamase inhibitor Tazobactam; type: functional; summary of the method: as §1
Eubacterium sp. [10] = assay: Antimicrobial activity against Eubacterium sp. assessed as percent resistant isolates after 48 hrs by agar dilution method in presence of 4 ug/ml beta-lactamase inhibitor Tazobactam; type: functional; summary of the method: as §3
Bacteroides caccae [11] = assay: Antimicrobial activity against Bacteroides caccae after 48 hrs by agar dilution method in presence of 4 ug/ml beta-lactamase inhibitor Tazobactam; type: functional; summary of the method: as §2
Phocaeicola vulgatus = assay: Antimicrobial activity against Bacteroides vulgatus after 48 hrs by agar dilution method in presence of 4 ug/ml beta-lactamase inhibitor Tazobactam; type: functional; summary of the method: as §2
Fusobacterium mortiferum = assay: Antimicrobial activity against Fusobacterium mortiferum after 48 hrs by agar dilution method in presence of 4 ug/ml beta-lactamase inhibitor Tazobactam; type: functional; summary of the method: as §1
Parvimonas micra = assay: Antimicrobial activity against Peptostreptococcus micros assessed as percent susceptible isolates after 48 hrs by agar dilution method in presence of 4 ug/ml beta-lactamase inhibitor Tazobactam; type: functional; summary of the method: as §1
[12] = system: Peptostreptococcus anaerobius; assay: Antimicrobial activity against Peptostreptococcus anaerobius after 48 hrs by agar dilution method in presence of 4 ug/ml beta-lactamase inhibitor Tazobactam; type: functional; summary of the method: as §1
Actinomyces naeslundii = assay: Antimicrobial activity against Actinomyces naeslundii assessed as percent resistant isolates after 48 hrs by agar dilution method in presence of 4 ug/ml beta-lactamase inhibitor Tazobactam; type: functional; summary of the method: as §3
Schaalia odontolytica [13] = assay: Antimicrobial activity against Actinomyces odontolyticus after 48 hrs by agar dilution method in presence of 4 ug/ml beta-lactamase inhibitor Tazobactam; type: functional; summary of the method: as §2
[14] = system: Bifidobacterium adolescentis; assay: Antimicrobial activity against Bifidobacterium adolescentis assessed as percent resistant isolates after 48 hrs by agar dilution method in presence of 4 ug/ml beta-lactamase inhibitor Tazobactam; type: functional; summary of the method: as §3
Schaalia odontolytica [15] = assay: Antimicrobial activity against Actinomyces odontolyticus assessed as percent susceptible isolates after 48 hrs by agar dilution method in presence of 4 ug/ml beta-lactamase inhibitor Tazobactam; type: functional; conditions: pooled result: one value given for 8 cell lines, strains, targets or settings
Fusobacterium necrogenes = assay: Antimicrobial activity against Fusobacterium necrogenes after 48 hrs by agar dilution method in presence of 4 ug/ml beta-lactamase inhibitor Tazobactam; type: functional; summary of the method: as §1
Bacteroides fragilis [16] = assay: Antimicrobial activity against Bacteroides fragilis assessed as percent susceptible isolates after 48 hrs by agar dilution method in presence of 4 ug/ml beta-lactamase inhibitor Tazobactam; type: functional
Bacteroides fragilis [17] = assay: Antimicrobial activity against Bacteroides fragilis after 48 hrs by agar dilution method in presence of 4 ug/ml beta-lactamase inhibitor Tazobactam; type: functional; summary of the method: as §2
Bacteroides ovatus = assay: Antimicrobial activity against Bacteroides ovatus assessed as percent susceptible isolates after 48 hrs by agar dilution method in presence of 4 ug/ml beta-lactamase inhibitor Tazobactam; type: functional
Clostridioides difficile = assay: Antimicrobial activity against Clostridium difficile assessed as percent resistant isolates after 48 hrs by agar dilution method in presence of 4 ug/ml beta-lactamase inhibitor Tazobactam; type: functional; summary of the method: as §3
Hoylesella oralis [18] = assay: Antimicrobial activity against Prevotella oralis assessed as percent susceptible isolates after 48 hrs by agar dilution method in presence of 4 ug/ml beta-lactamase inhibitor Tazobactam; type: functional
Schaalia meyeri = assay: Antimicrobial activity against Actinomyces meyeri assessed as percent resistant isolates after 48 hrs by agar dilution method in presence of 4 ug/ml beta-lactamase inhibitor Tazobactam; type: functional; summary of the method: as §3
[19] = system: Parabacteroides distasonis; assay: Antimicrobial activity against Bacteroides distasonis after 48 hrs by agar dilution method in presence of 4 ug/ml beta-lactamase inhibitor Tazobactam; type: functional; summary of the method: as §2
Actinomyces israelii = assay: Antimicrobial activity against Actinomyces israelii after 48 hrs by agar dilution method in presence of 4 ug/ml beta-lactamase inhibitor Tazobactam; type: functional; summary of the method: as §2
[20] = system: Peptostreptococcus anaerobius; assay: Antimicrobial activity against Peptostreptococcus anaerobius assessed as percent susceptible isolates after 48 hrs by agar dilution method in presence of 4 ug/ml beta-lactamase inhibitor Tazobactam; type: functional; summary of the method: as §1
Prevotella intermedia = assay: Antimicrobial activity against Prevotella intermedia after 48 hrs by agar dilution method in presence of 4 ug/ml beta-lactamase inhibitor Tazobactam; type: functional; summary of the method: as §1
[21] = system: Peptoniphilus asaccharolyticus; assay: Antimicrobial activity against Peptoniphilus asaccharolyticus assessed as percent resistant isolates after 48 hrs by agar dilution method in presence of 4 ug/ml beta-lactamase inhibitor Tazobactam; type: functional; summary of the method: as §3

Question: How did the MIC50 (Hoylesella oralis [1]) turn out when CCN1CCN(C(=O)N[C@@H](C(=O)N[C@@H]2C(=O)N3[C@@H]2SC(C)(C)[C@@H]3C(=O)O)c2ccccc2)C(=O)C1=O [PIPERACILLIN] was run?
Answer: ≤ 0.03 µg/mL

Question: What about the MIC90 (Hoylesella oralis [1]) of the same molecule?
Answer: 4 µg/mL

Question: And the MIC50 [2]?
Answer: 8 µg/mL

Question: And the MIC90 [2]?
Answer: 64 µg/mL

Question: What about the Activity (Bacteroides caccae [3]) of the same molecule?
Answer: 7%

Question: And the Activity (Bacteroides fragilis [4])?
Answer: 2%

Question: What about the Activity (Hoylesella oralis [5]) of the same molecule?
Answer: 0%

Question: What about the Activity [6] of the same molecule?
Answer: 100%

Question: What about the Activity (Clostridium perfringens [7]) of the same molecule?
Answer: 100%

Question: And the Activity (Prevotella buccae)?
Answer: 0%

Question: And the Activity (Anaerococcus prevotii)?
Answer: 0%

Question: What about the MIC50 (Clostridium perfringens [8]) of the same molecule?
Answer: 0.25 µg/mL

Question: What about the MIC90 (Clostridium perfringens [8]) of the same molecule?
Answer: 0.5 µg/mL

Question: What about the MIC50 (Eubacterium sp. [9]) of the same molecule?
Answer: 0.5 µg/mL

Question: What about the MIC90 (Eubacterium sp. [9]) of the same molecule?
Answer: 8 µg/mL

Question: And the Activity (Eubacterium sp. [10])?
Answer: 0%

Question: And the MIC50 (Bacteroides caccae [11])?
Answer: 8 µg/mL

Question: And the MIC90 (Bacteroides caccae [11])?
Answer: 64 µg/mL

Question: What about the MIC50 (Phocaeicola vulgatus) of the same molecule?
Answer: 8 µg/mL

Question: What about the MIC90 (Phocaeicola vulgatus) of the same molecule?
Answer: 64 µg/mL

Question: What about the MIC (Fusobacterium mortiferum) of the same molecule?
Answer: 0.03 µg/mL

Question: What about the Activity (Parvimonas micra) of the same molecule?
Answer: 0%

Question: What about the MIC50 [12] of the same molecule?
Answer: 0.25 µg/mL

Question: What about the MIC90 [12] of the same molecule?
Answer: 16 µg/mL

Question: And the Activity (Actinomyces naeslundii)?
Answer: 0%

Question: And the MIC50 (Schaalia odontolytica [13])?
Answer: 0.5 µg/mL

Question: What about the MIC90 (Schaalia odontolytica [13]) of the same molecule?
Answer: 8 µg/mL

Question: And the Activity [14]?
Answer: 0%

Question: And the Activity (Schaalia odontolytica [15])?
Answer: 92%

Question: And the MIC (Fusobacterium necrogenes)?
Answer: 0.03 µg/mL

Question: And the Activity (Bacteroides fragilis [16])?
Answer: 97%

Question: And the MIC50 (Bacteroides fragilis [17])?
Answer: 1 µg/mL

Question: What about the MIC90 (Bacteroides fragilis [17]) of the same molecule?
Answer: 4 µg/mL

Question: And the Activity (Bacteroides ovatus)?
Answer: 89%

Question: What about the Activity (Clostridioides difficile) of the same molecule?
Answer: 0%

Question: And the Activity (Hoylesella oralis [18])?
Answer: 100%

Question: What about the Activity (Schaalia meyeri) of the same molecule?
Answer: 0%

Question: And the MIC50 [19]?
Answer: 8 µg/mL

Question: What about the MIC90 [19] of the same molecule?
Answer: 64 µg/mL

Question: And the MIC50 (Actinomyces israelii)?
Answer: 0.5 µg/mL

Question: And the MIC90 (Actinomyces israelii)?
Answer: 8 µg/mL

Question: And the Activity [20]?
Answer: 100%

Question: And the MIC50 (Prevotella intermedia)?
Answer: ≤ 0.03 µg/mL

Question: And the MIC90 (Prevotella intermedia)?
Answer: ≤ 0.03 µg/mL

Question: What about the Activity [21] of the same molecule?
Answer: 0%
